≈ marks a conversion by molar mass, not a printed value.
Experiments:
[1] = target: T1, Prostaglandin G/H synthase 1 (Mus musculus, UniProt P22437); test: Inhibition of COX1-mediated PGE2 production in mouse J774 cells preincubated for 15 mins measured after 30 mins by radioimmunoassay; assay type: cell-based
T1 sequence (P22437 whole entry): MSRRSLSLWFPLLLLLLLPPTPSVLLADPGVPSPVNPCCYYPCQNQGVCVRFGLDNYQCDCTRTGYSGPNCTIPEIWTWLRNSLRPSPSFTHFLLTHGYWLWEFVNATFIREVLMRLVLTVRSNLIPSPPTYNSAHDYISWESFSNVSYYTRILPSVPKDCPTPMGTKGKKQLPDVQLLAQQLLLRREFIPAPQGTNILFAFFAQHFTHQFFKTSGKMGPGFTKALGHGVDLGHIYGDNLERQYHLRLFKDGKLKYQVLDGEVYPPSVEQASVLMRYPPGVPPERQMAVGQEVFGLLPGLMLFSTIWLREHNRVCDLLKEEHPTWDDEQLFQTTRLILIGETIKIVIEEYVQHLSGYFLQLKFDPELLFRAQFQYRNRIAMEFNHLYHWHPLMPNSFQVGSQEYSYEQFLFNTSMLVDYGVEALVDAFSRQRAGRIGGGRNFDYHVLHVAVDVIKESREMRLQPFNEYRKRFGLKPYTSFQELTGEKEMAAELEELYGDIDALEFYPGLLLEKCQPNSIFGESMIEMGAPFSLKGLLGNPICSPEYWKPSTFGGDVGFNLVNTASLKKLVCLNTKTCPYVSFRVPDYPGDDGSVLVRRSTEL
In short: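 Murine J774 macrophages in DMEM/10% FBS, adhered 2 h at 37 °C. […] Supernatant PGE2 measured by RIA. Triplicate wells, mean of three experiments; IC50 by sigmoidal variable-slope fit.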

J774 = test: Selectivity index, ratio of IC50 for COX1-mediated PGE2 production to IC50 for COX2-mediated PGE2 production in mouse J774 cells; assay type: cell-based
In short: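 Ratio of the COX-1 IC50 to the COX-2 IC50, both from PGE2 RIA in J774 cells. For COX-1, cells were given compound for 15 min, then 15 μM arachidonic acid for 30 min; lower concentrations (0.01–1 μM) were tested when warranted. For COX-2, cells were given LPS 10 µg/mL for 24 h with compound at 0.01–10 μM. IC50 came from a sigmoidal variable-slope fit.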

[2] = target: T2, Prostaglandin G/H synthase 2 (Mus musculus) (UniProt Q05769); test: Inhibition of COX2-mediated PGE2 production in LPS-induced mouse J774 cells by radioimmunoassay relative to control; assay type: cell-based; parameters: concentration or dose not given beside the values; conditions: concentration not given here
T2 sequence (whole entry): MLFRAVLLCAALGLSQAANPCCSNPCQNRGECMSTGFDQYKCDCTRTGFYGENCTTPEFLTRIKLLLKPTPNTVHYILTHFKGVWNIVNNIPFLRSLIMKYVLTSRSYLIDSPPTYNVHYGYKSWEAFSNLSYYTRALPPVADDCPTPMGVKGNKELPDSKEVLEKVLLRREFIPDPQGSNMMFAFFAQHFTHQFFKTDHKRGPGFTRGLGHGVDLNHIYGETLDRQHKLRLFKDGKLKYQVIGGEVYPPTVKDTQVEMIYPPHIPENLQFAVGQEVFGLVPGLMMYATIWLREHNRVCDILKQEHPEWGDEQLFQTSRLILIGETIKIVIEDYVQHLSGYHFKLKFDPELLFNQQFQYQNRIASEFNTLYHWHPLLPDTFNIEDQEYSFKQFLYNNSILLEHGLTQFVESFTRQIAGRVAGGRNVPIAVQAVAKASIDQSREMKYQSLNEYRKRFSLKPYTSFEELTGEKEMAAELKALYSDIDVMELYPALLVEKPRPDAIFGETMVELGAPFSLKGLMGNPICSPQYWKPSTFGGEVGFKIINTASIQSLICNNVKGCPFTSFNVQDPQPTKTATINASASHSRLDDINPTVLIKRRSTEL
In short: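 J774 cells, cultured as for the COX-1 assay, were stimulated 24 h with E. coli LPS (10 µg/mL) to induce COX-2, with or without compound at 0.01–10 μM. Supernatant PGE2 was measured by RIA as % inhibition versus control, triplicate wells, mean of three experiments. IC50 came from a sigmoidal variable-slope dose-response fit.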

[3] = target: T3, Prostaglandin G/H synthase 1 (Mus musculus) (UniProt P22437); test: Inhibition of COX1-mediated PGE2 production in mouse J774 cells at 10 uM preincubated for 15 mins measured after 30 mins by radioimmunoassay relative to control; assay type: cell-based
T3 sequence (whole entry): T1 sequence (P22437 whole entry)
In short: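 Murine J774 macrophages in DMEM with 10% FBS, glutamine, HEPES, pyruvate and antibiotics, adhered 2 h at 37 °C in 5% CO2. Medium was refreshed, cells were pretreated with compound for 15 min, then given 15 μM arachidonic acid for 30 min at 37 °C. PGE2 in supernatant was measured by RIA as % inhibition versus control, triplicate wells, mean of three experiments.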

[4] = target: T4, Prostaglandin G/H synthase 2 (Mus musculus, UniProt Q05769); test: Inhibition of COX2-mediated PGE2 production in LPS-induced mouse J774 cells by radioimmunoassay; assay type: cell-based
T4 sequence (Q05769 whole entry): T2 sequence (whole entry)
In short: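 J774 murine macrophages stimulated 24 h with E. coli LPS (10 µg/mL) to induce COX-2, with or without compound (0.01–10 μM). Supernatant PGE2 measured by RIA; percent inhibition against controls. Triplicate wells, mean of three experiments; IC50 from sigmoidal variable-slope fit.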

[5] = Solubility of the compound in simulated gastric fluid without pepsin at pH 1.5 by HPLC analysis; assay type: physicochemical
In short: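 Compound from 20 mM DMSO stock diluted 1:100 into 0.05 M simulated gastric fluid without pepsin (pH 1.5 with HCl), duplicate wells on a solubility filter plate, shaken 90 min at 300 rpm. Seven-point calibration standards from 1 to 200 μM.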

Mus musculus [6] = test: Analgesic activity in Swiss albino mouse assessed as reduction of acetic acid-induced writhing at 71.8 nmol/kg, po after 5 mins; assay type: functional; parameters: scale not given: the % may be the effect or the level left
In short: (§1)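 Male Swiss albino mice (23-25 g), standard diet and water ad libitum, 23 ± 1 °C, 12 h light/dark cycle. Test compound given orally; 0.6% acetic acid (10 mL/kg) injected ip. Stretching movements counted for 10 min, beginning 5 min after administration.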

Aorta = test: Vasorelaxant activity in Wistar rat endothelium-denuded thoracic aortic ring assessed as inhibition of KCl-induced contractile tone in presence of guanylate cyclase inhibitor ODQ; assay type: functional, tissue-based
In short: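 Male normotensive Wistar rats (250–350 g); thoracic aortic rings, endothelium removed by rubbing, removal confirmed by <10% relaxation to ACh (10 µM) in KCl (30 mM)-contracted rings. ODQ 1 µM incubated after confirmation; rings contracted with KCl 30 mM, then 3-fold increasing compound concentrations (1 nM–10 µM). Isometric tension; pIC50 from half reduction of KCl tone; mean ± SE, 6–10 experiments.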

[7] = Solubility of the compound in PBS buffer at pH 7.4 by HPLC analysis; assay type: physicochemical
In short: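 20 mM DMSO stocks diluted 1:100 into 0.01 M PBS pH 7.4 in duplicate wells of a solubility filter plate, shaken 90 min at 300 rpm. Seven-point calibration standards from 1 to 200 μM.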

Mus musculus [8] = test: Analgesic activity in Swiss albino mouse assessed as reduction of acetic acid-induced writhing at 35.9 nmol/kg, po after 5 mins; assay type: functional; parameters: scale not given: the % may be the effect or the level left; in short: as §1
Mus musculus [9] = test: Analgesic activity in Swiss albino mouse assessed as reduction of acetic acid-induced writhing at 36.8 nmol/kg, po after 5 mins; assay type: functional; parameters: scale not given: the % may be the effect or the level left; in short: as §1
Mus musculus [10] = test: Analgesic activity in Swiss albino mouse assessed as reduction of acetic acid-induced writhing at 18.4 nmol/kg, po after 5 mins; assay type: functional; parameters: scale not given: the % may be the effect or the level left; in short: as §1
Mus musculus [11] = test: Analgesic activity in Swiss albino mouse assessed as reduction of acetic acid-induced writhing at 73.6 nmol/kg, po after 5 mins; assay type: functional; parameters: scale not given: the % may be the effect or the level left; in short: as §1
Rattus norvegicus [12] = test: Antiinflammatory activity in rat assessed as reduction of carrageenan-induced oedema in right hind paw at 20 mg/kg, po after 4 hrs post carrageenan-challenge; assay type: functional; parameters: scale not given: the % may be the effect or the level left
In short: (§2)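 Sprague-Dawley or Wistar rats (150-200 g). Carrageenan injected intraplantar; oral treatment with test compound or CMC vehicle. Right hind paw volume measured 4 h after carrageenan and compared with saline- and carrageenan-treated controls.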

Rattus norvegicus [13] = test: Antiinflammatory activity in rat assessed as reduction of carrageenan-induced paw pressure at 20 mg/kg, po after 45 mins post carrageenan-challenge; assay type: functional; parameters: scale not given: the % may be the effect or the level left
In short: (§3)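 Rats (Sprague-Dawley or Wistar, 150-200 g) received intraplantar carrageenan 4 h before testing, then oral compound or CMC vehicle. Paw-pressure threshold read before treatment and at 15, 30, 45 and 60 min after treatment, compared with saline and carrageenan controls.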

Rattus norvegicus [14] = test: Antiinflammatory activity in rat assessed as reduction of carrageenan-induced paw pressure at 40 mg/kg, po after 45 mins post carrageenan-challenge; assay type: functional; parameters: scale not given: the % may be the effect or the level left; in short: as §3
Rattus norvegicus [15] = test: Antiinflammatory activity in rat assessed as reduction of carrageenan-induced paw pressure at 40 mg/kg, po after 30 mins post carrageenan-challenge; assay type: functional; parameters: scale not given: the % may be the effect or the level left; in short: as §3
Rattus norvegicus [16] = test: Antiinflammatory activity in rat assessed as reduction of carrageenan-induced paw pressure at 20 mg/kg, po after 30 mins post carrageenan-challenge; assay type: functional; parameters: scale not given: the % may be the effect or the level left; in short: as §3
Rattus norvegicus [17] = test: Antiinflammatory activity in rat assessed as reduction of carrageenan-induced paw pressure at 40 mg/kg, po after 15 mins post carrageenan-challenge; assay type: functional; parameters: scale not given: the % may be the effect or the level left; in short: as §3
Rattus norvegicus [18] = test: Antiinflammatory activity in rat assessed as reduction of carrageenan-induced paw pressure at 20 mg/kg, po after 60 mins post carrageenan-challenge; assay type: functional; parameters: scale not given: the % may be the effect or the level left; in short: as §3
Rattus norvegicus [19] = test: Antiinflammatory activity in rat assessed as reduction of carrageenan-induced paw pressure at 20 mg/kg, po after 15 mins post carrageenan-challenge; assay type: functional; parameters: scale not given: the % may be the effect or the level left; in short: as §3
Mus musculus [20] = test: Analgesic activity in Swiss albino mouse assessed as reduction of acetic acid-induced writhing at 5.5 nmol/kg, po after 5 mins; assay type: functional; parameters: scale not given: the % may be the effect or the level left; in short: as §1
Rattus norvegicus [21] = test: Antiinflammatory activity in rat assessed as reduction of carrageenan-induced paw pressure at 40 mg/kg, po after 60 mins post carrageenan-challenge; assay type: functional; parameters: scale not given: the % may be the effect or the level left; in short: as §3
Rattus norvegicus [22] = test: Antiinflammatory activity in rat assessed as reduction of carrageenan-induced oedema in right hind paw at 40 mg/kg, po after 4 hrs post carrageenan-challenge; assay type: functional; parameters: scale not given: the % may be the effect or the level left; in short: as §2

Compound | IC50 [1] [nM] | Ratio IC50 (J774) | inhibition [2] [%] | inhibition [3] [%] | IC50 [4] [nM] | other results
Cc1c(C(N)C(=O)OCCCO)cc(-c2ccc(S(C)(=O)=O)cc2)n1-c1ccc(F)cc1 (stereo not given) | > 10000 | > 13.2 | 100 | 23 | 760 | –
Cc1c(C(N)C(=O)OCCCCO[N+](=O)[O-])cc(-c2ccc(S(C)(=O)=O)cc2)n1-c1cccc(F)c1 (stereo not given) | > 10000 | > 7.09 | 59 | 15 | 1410 | –
Cc1c(C(N)C(=O)OCCCO[N+](=O)[O-])cc(-c2ccc(S(C)(=O)=O)cc2)n1-c1cccc(F)c1 (stereo not given) | > 10000 | > 6.62 | 100 | 5 | 1510 | –
Cc1c(C(N)C(=O)OCCCCO[N+](=O)[O-])cc(-c2ccc(S(C)(=O)=O)cc2)n1-c1ccc(F)cc1 (stereo not given) | > 10000 | > 10 | 82 | 1 | – | solubility [5]: > 200 µM; Activity (Mus musculus [6]): 40.7%; IC50 (Aorta): 1550 nM; solubility [7]: 70.8 µM (≈ 36.8 µg/mL); Activity (Mus musculus [8]): 26.9%
Cc1c(C(N)C(=O)OCCCO[N+](=O)[O-])cc(-c2ccc(S(C)(=O)=O)cc2)n1-c1ccc(F)cc1 (stereo not given) | > 10000 | > 12.2 | 95 | 0 | – | Activity (Mus musculus [9]): 46.1%; Activity (Mus musculus [10]): 36.2%; Activity (Mus musculus [11]): 59.6%; solubility [5]: > 200 µM; Activity (Rattus norvegicus [12]): 15%; Activity (Rattus norvegicus [13]): 27%; Activity (Rattus norvegicus [14]): 53%; IC50 (Aorta): 2190 nM; Activity (Rattus norvegicus [15]): 70%; Activity (Rattus norvegicus [16]): 44%; Activity (Rattus norvegicus [17]): 40%; solubility [7]: 80 µM (≈ 40.4 µg/mL); Activity (Rattus norvegicus [18]): 15%; Activity (Rattus norvegicus [19]): 25%; Activity (Mus musculus [20]): 19%; Activity (Rattus norvegicus [21]): 16%; Activity (Rattus norvegicus [22]): 45%
Cc1c(C(N)C(=O)OCCCCO)cc(-c2ccc(S(C)(=O)=O)cc2)n1-c1cccc(F)c1 (stereo not given) | > 10000 | > 6.67 | 100 | 23 | 1500 | –
Cc1c(C(N)C(=O)OCCCO)cc(-c2ccc(S(C)(=O)=O)cc2)n1-c1cccc(F)c1 (stereo not given) | > 10000 | > 8.4 | 79 | 30 | 1190 | –
Cc1c(C(N)C(=O)OCCCCO)cc(-c2ccc(S(C)(=O)=O)cc2)n1-c1ccc(F)cc1 (stereo not given) | > 10000 | > 45.5 | 100 | 10 | 220 | –

— ChEMBL document CHEMBL2151030, “Improving the solubility of a new class of antiinflammatory pharmacodynamic hybrids, that release nitric oxide and inhibit cycloxygenase-2 isoenzyme” (Eur J Med Chem, 2012)
